These results are taken from ChEMBL document CHEMBL1141655, “Structure-activity relationships of Bak derived peptides: affinity and specificity modulations by amino acid replacement” (Eur J Med Chem, 2008).

The term EC50 denotes the midpoint of the concentration-response curve.

The target of one assay is Bcl-2-like protein 1 (Homo sapiens, UniProt Q07817). As to the kind of experiment: Binding affinity to recombinant Bcl-XL expressed in Escherichia coli BL21 by fluorescence polarization assay. On the technique in general: Polarisation of emitted light reports the rotation of a fluorescent probe.
The target in assay [1] is Apoptosis regulator Bcl-2 (Homo sapiens, UniProt P10415). As to the kind of experiment: Binding affinity to recombinant Bcl-2 expressed in Escherichia coli BL21 by fluorescence polarization assay. In a few lines:
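GST-Bcl-2 lacking C-terminal 21 residues, glutathione-resin purified, dialysed into 20 mM phosphate pH 7.4, 1 mM EDTA, 50 mM NaCl. Competition FP: fluorescein N-terminal Bak BH3 probe 15 nM, protein 1 µM, peptide final 10^-9 to 10^-4 M with 0.05% pluronic acid; 30 min room temperature; ex 485/em 535 nm, mP. EC50 from sigmoidal dose-response, n = 2, triplicate.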

Assay [2] can be described thus: Selectivity ratio of EC50 for recombinant Bcl-2 to EC50 for recombinant Bcl-XL.

Chain of Apoptosis regulator Bcl-2 (P10415 whole entry): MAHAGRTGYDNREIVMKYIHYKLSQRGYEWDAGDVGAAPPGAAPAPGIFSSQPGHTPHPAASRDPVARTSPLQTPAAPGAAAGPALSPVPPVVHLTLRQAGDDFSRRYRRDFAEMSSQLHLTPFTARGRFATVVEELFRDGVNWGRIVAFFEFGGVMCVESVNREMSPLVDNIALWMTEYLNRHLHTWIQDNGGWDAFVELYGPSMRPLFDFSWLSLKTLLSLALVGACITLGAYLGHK
Chain of Bcl-2-like protein 1 (Q07817 whole entry): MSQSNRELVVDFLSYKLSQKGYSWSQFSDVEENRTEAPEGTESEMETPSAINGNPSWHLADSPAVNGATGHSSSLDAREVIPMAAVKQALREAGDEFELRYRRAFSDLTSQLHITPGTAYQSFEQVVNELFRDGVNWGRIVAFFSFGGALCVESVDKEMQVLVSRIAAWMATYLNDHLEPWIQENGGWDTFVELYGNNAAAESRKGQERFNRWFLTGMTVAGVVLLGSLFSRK

As for `CC[C@H](C)[C@H](NC(=O)[C@H](C)NC(=O)[C@H](CC(C)C)NC(=O)[C@H](CCC(N)=O)NC(=O)[C@H](CCCNC(=N)N)NC(=O)CNC(=O)[C@H](Cc1ccc2ccccc2c1)NC(=O)[C@H](CCC(N)=O)NC(=O)CN)C(=O)N[C@H](C(=O)NCC(=O)N[C@@H](CC(=O)O)C(=O)N[C@@H](CC(=O)O)C(=O)N[C@H](C(=O)N[C@@H](CC(N)=O)C(=O)N[C@@H](CCCNC(=N)N)C(=O)O)[C@@H](C)CC)[C@@H](C)CC`, the EC50 came to 0.35 µM at Bcl-2-like protein 1 and 6.13 µM in assay [1]. In assay [2], the Ratio EC50 came to 17.
For `CC[C@H](C)[C@H](NC(=O)[C@H](C)NC(=O)[C@H](CCSC)NC(=O)[C@H](CCC(N)=O)NC(=O)[C@H](CCCN=C(N)N)NC(=O)CNC(=O)[C@@H](NC(=O)[C@H](CCC(N)=O)NC(=O)CN)C(C)C)C(=O)N[C@H](C(=O)NCC(=O)N[C@@H](CC(=O)O)C(=O)N[C@@H](CC(=O)O)C(=O)N[C@H](C(=O)N[C@@H](CC(N)=O)C(=O)N[C@@H](CCCN=C(N)N)C(=O)O)[C@@H](C)CC)[C@@H](C)CC`, the values for the EC50 (at Bcl-2-like protein 1; in assay [1]) were 1.43 µM and 29.9 µM, respectively.
For the compound `CC[C@H](C)[C@H](NC(=O)[C@H](C)NC(=O)[C@H](CC(C)C)NC(=O)[C@H](CCC(N)=O)NC(=O)[C@H](CCCNC(=N)N)NC(=O)CNC(=O)[C@@H](NC(=O)[C@H](CCC(N)=O)NC(=O)CN)C(C)C)C(=O)N[C@H](C(=O)NCC(=O)N[C@@H](CC(=O)O)C(=O)N[C@@H](CC(=O)O)C(=O)N[C@@H](Cc1ccc([N+](=O)[O-])cc1)C(=O)N[C@@H](CC(N)=O)C(=O)N[C@@H](CCCNC(=N)N)C(=O)O)[C@@H](C)CC`, the values for the EC50 (on Bcl-2-like protein 1; in assay [1]) were 0.594 µM and 8.02 µM, respectively. For the same compound, in assay [2], the Ratio EC50 is 13.
Consider `CC[C@H](C)[C@H](NC(=O)[C@H](C)NC(=O)[C@H](Cc1ccc2ccccc2c1)NC(=O)[C@H](CCC(N)=O)NC(=O)[C@H](CCCNC(=N)N)NC(=O)CNC(=O)[C@@H](NC(=O)[C@H](CCC(N)=O)NC(=O)CN)C(C)C)C(=O)N[C@H](C(=O)NCC(=O)N[C@@H](CC(=O)O)C(=O)N[C@@H](CC(=O)O)C(=O)N[C@H](C(=O)N[C@@H](CC(N)=O)C(=O)N[C@@H](CCCNC(=N)N)C(=O)O)[C@@H](C)CC)[C@@H](C)CC`, for which the figures for the EC50 (on Bcl-2-like protein 1; in assay [1]) were 0.127 µM and 17 µM, respectively. In addition, in assay [2], the Ratio EC50 came out at 133.
For `CC[C@H](C)[C@H](NC(=O)[C@H](C)NC(=O)[C@H](CC(C)C)NC(=O)[C@H](CCC(N)=O)NC(=O)[C@H](CCCNC(=N)N)NC(=O)CNC(=O)[C@@H](NC(=O)[C@H](CCC(N)=O)NC(=O)CN)C(C)C)C(=O)N[C@H](C(=O)NCC(=O)N[C@@H](CC(=O)O)C(=O)N[C@@H](CC(=O)O)C(=O)N[C@@H](Cc1ccc(Cl)cc1)C(=O)N[C@@H](CC(N)=O)C(=O)N[C@@H](CCCNC(=N)N)C(=O)O)[C@@H](C)CC`, in that order: 0.038 µM, 1.14 µM and 30.
Take `CC[C@H](C)[C@H](NC(=O)[C@H](C)NC(=O)[C@H](CC(C)C)NC(=O)[C@H](CCC(N)=O)NC(=O)[C@H](CCCN=C(N)N)NC(=O)CNC(=O)[C@@H](NC(=O)[C@H](CCC(N)=O)NC(=O)CN)C(C)C)C(=O)N[C@@H](Cc1ccc(-c2ccccc2)cc1)C(=O)NCC(=O)N[C@@H](CC(=O)O)C(=O)N[C@@H](CC(=O)O)C(=O)N[C@H](C(=O)N[C@@H](CC(N)=O)C(=O)N[C@@H](CCCN=C(N)N)C(=O)O)[C@@H](C)CC`: the EC50 came out at 1.25 µM on Bcl-2-like protein 1 and 20.7 µM in assay [1].
With `CC[C@H](C)[C@H](NC(=O)[C@H](C)NC(=O)[C@H](CC(C)C)NC(=O)[C@H](CCC(N)=O)NC(=O)[C@H](CCCNC(=N)N)NC(=O)CNC(=O)[C@@H](NC(=O)[C@H](CCC(N)=O)NC(=O)CN)C(C)C)C(=O)N[C@@H](Cc1c[nH]c2ccccc12)C(=O)NCC(=O)N[C@@H](CC(=O)O)C(=O)N[C@@H](CC(=O)O)C(=O)N[C@H](C(=O)N[C@@H](CC(N)=O)C(=O)N[C@@H](CCCNC(=N)N)C(=O)O)[C@@H](C)CC`, the EC50 came out at 0.375 µM on Bcl-2-like protein 1 and 2.8 µM in assay [1]. The Ratio EC50 in assay [2] was 7.
As to `CCCC[C@H](NC(=O)[C@H](CCC(N)=O)NC(=O)CN)C(=O)NCC(=O)N[C@@H](CCCN=C(N)N)C(=O)N[C@@H](CCC(N)=O)C(=O)N[C@@H](CC(C)C)C(=O)N[C@@H](C)C(=O)N[C@H](C(=O)N[C@H](C(=O)NCC(=O)N[C@@H](CC(=O)O)C(=O)N[C@@H](CC(=O)O)C(=O)N[C@H](C(=O)N[C@@H](CC(N)=O)C(=O)N[C@@H](CCCN=C(N)N)C(=O)O)[C@@H](C)CC)[C@@H](C)CC)[C@@H](C)CC`, the EC50 at Bcl-2-like protein 1 turned out to be 0.071 µM; in assay [1], 0.757 µM.
